Biological target: PARP-1 (poly ADP-ribose polymerase) (Homo sapiens, UniProt P09874)
Assay: PARP-1 chemiluminescent assay kit
Assay type: biochemical
Details: read-out: % (inhibition at 21.35 μM)
Summary of the method: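 Human PARP-1 activity was measured with a chemiluminescent kit, run per the maker's protocol. PARP-1 incorporates biotinylated NAD into biotinyl-poly(ADP-ribose) on immobilized histone substrate. The biotinylated substrate was incubated with the test compound at several concentrations in assay buffer containing PARP-1 enzyme. The read-out was chemiluminescence.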

Chain of PARP-1 (poly ADP-ribose polymerase) (P09874 2-1014): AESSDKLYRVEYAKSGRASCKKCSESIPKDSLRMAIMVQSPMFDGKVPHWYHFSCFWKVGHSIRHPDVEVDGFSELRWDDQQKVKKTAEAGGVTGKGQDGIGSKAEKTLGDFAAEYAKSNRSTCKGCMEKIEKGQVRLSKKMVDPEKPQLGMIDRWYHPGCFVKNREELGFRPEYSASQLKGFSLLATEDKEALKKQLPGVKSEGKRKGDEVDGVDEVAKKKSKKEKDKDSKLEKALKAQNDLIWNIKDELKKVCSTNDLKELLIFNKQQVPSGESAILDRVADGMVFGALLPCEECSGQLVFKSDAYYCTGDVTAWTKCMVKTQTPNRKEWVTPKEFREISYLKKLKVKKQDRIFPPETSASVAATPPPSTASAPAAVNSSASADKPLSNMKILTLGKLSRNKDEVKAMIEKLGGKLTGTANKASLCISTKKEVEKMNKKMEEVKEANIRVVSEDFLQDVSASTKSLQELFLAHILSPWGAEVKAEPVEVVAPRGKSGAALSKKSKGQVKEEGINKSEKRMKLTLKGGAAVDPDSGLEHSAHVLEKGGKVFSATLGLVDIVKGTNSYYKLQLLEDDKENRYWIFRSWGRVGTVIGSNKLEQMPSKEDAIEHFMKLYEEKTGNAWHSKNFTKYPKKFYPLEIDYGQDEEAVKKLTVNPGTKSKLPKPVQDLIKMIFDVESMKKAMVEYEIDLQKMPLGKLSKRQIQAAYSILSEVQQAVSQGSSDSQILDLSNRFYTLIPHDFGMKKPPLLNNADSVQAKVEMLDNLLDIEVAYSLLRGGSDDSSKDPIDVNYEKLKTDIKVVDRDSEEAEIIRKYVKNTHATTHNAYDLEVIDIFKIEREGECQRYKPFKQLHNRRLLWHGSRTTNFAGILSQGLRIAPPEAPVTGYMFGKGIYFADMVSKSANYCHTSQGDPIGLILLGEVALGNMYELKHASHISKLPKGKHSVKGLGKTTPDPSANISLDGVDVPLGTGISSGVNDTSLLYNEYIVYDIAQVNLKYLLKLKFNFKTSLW

inhibition at 21.35 µM: 96.2%
Structure (SMILES): O=C1C[C@@H](c2ccccc2)Oc2c(Cc3ccccc3O)c(O)c(Cc3ccccc3O)c(O)c21 [dichamanetin]

Source: article PMC4281931 (Anticancer research, 2013)
